Shown are actives, neighbours in structure and some others; about 1.1% of the full set was active somewhere.
SENP1 FRET inh – inhibitors of human SENP1 SUMO protease catalytic domain. Q9P0U3. recombinant SENP1 catalytic domain, CyPet-SUMO1-YPet FRET cleavage. inhibition, % at 10 µM. actives 0.21% (n = 360,000);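 active = inhibition at least 30% at 10 µM, raw YFP signal under a set limit, fluorescence ratio 0.5 to 1.5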
Target sequence (Q9P0U3 419-644 limits assumed): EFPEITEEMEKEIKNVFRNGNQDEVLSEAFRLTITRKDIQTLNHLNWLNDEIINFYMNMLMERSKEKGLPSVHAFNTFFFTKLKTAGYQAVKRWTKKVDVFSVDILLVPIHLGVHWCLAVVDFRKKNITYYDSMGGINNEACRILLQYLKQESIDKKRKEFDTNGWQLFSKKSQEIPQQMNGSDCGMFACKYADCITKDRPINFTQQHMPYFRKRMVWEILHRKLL
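system = hSENP1 catalytic domain, recombinant | reagent = SFCypet-SUMO1-SFYpet substrate at 25 nM | doses = one dose per compound, 10 µM, 0.5% DMSO | incubation = enzyme reaction for 50 min at room temperature, dark | measured by = FRET, CFP and YFP emission | controls = no-enzyme low, enzyme-DMSO high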
FAS-TE inh – FAS thioesterase (human) inhibition; P49327; recombinant FAS-TE, OMFH fluorogenic substrate, fluorescence endpoint; inhibition, % at 15 µM; actives 0.67% (n = 360,000); AID 602261;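 active = compounds whose normalised, plate-corrected inhibition of enzyme fluorescence in the single-dose primary screen is 50% or more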
GASC-1 inh – inhibitors of human GASC-1 (JMJD2C) demethylase; Q9H3R0; inhibition, % at 2.35 µM; GST-JMJD2C(1-420) H3K9me3 demethylation, DELFIA europium; AID 2099; actives 0.069% (n = 330,000);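 active = more than half of a compound's replicate wells show inhibition beyond 50%, single wells judged on their own value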;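 also: signal counts dimethyl H3K9 product captured on neutravidin plate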
Arrestin-AP2 inh – inhibitors of human beta-arrestin and AP2 interaction | actives 0.31% (n = 340,000) | FITC-arrestin peptide / GST-AP2 beads, flow cytometry; AP2 beta2 appendage carries R879A mutation | inhibition, % at 10 µM;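 active = inhibition above a set limit, near 3 SD of compounds lacking own fluorescence, cut at about 54% in these data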
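Assay system: GST-AP2 R879A bound to glutathione beads, E. coli-expressed; Medium: PBS with 0.05% Tween 20 and 0.1% BSA; Also added: fluorescein-tagged arrestin peptide at 50 nM final; Timing: 12 min plus 1 h, RT; Measured by: flow cytometry, FL1 (488/535 nm); Evaluation: percent drop in bead-associated FITC signal.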
Each line names hits and unclear results; the compound was inactive in the other large screens.

O=C(NCc1ccccc1Cl)C1CCN(C(=O)c2ccco2)CC1	GASC-1 inh 58 (no result: SENP1 FRET inh, FAS-TE inh, Arrestin-AP2 inh)
C[C@H](CO)N1C[C@H](C)[C@@H](CN(C)S(=O)(=O)c2ccccc2)Oc2c(NC(=O)CCC(F)(F)F)cccc2C1=O	GASC-1 inh 53
CC(=O)c1sc(NC(=O)c2ccc(F)c(S(=O)(=O)N3CCOCC3)c2)nc1C	none
O=C(NC1CCCCC1)N(CCN1CCOCC1)Cc1cc2cc3c(cc2[nH]c1=O)OCCO3	none
Cc1ccc2nc(CSc3nc(C)cc(C)c3C#N)[nH]c2c1	FAS-TE inh 78
COc1cc(/C=C2\SC(=S)N(NS(=O)(=O)c3ccc(C)cc3)C2=O)ccc1O	SENP1 FRET inh 91
CCOC(=O)N1CCN(C(=O)c2ccc(S(=O)(=O)NCc3ccco3)cc2)CC1	none
CCOC(=O)N1CCN(C(=O)C(=O)Nc2sc3c(c2C(=O)O)CC(C)(C)OC3)CC1	none
CN1/C(=C/C(=O)c2nc(S(C)(=O)=O)ncc2Cl)C(C)(C)c2ccccc21	SENP1 FRET inh 42
Cc1cccc(NC(=O)CSc2nc3ccc(NC(=O)CSc4nnnn4-c4ccccc4)cc3s2)c1C	none (no result: SENP1 FRET inh, FAS-TE inh, Arrestin-AP2 inh)
Nc1ccc(-c2nc3ccc([N+](=O)[O-])cc3[nH]2)cc1	SENP1 FRET inh 49
COc1cccc(CNC(=O)Cn2ccc3cc(S(=O)(=O)N4CCCC4)ccc32)c1	none
COc1cc(/C=C2\SC(=S)N(NC(=O)c3ccncc3)C2=O)ccc1O	SENP1 FRET inh 49
CCOCCc1nnc(NC(=O)c2cc(OC)c(OC)cc2[N+](=O)[O-])s1	none
Cc1cc(NC(=O)CN2C(=O)NC(C)(CC(C)C)C2=O)no1 (stereo not given)	none
COCCCn1c(O)c(/C=C2\N=C(C#N)C(=Nc3ccc(C)cc3)O2)sc1=S	SENP1 FRET inh 54
CCCN1CCN(CCCNC(=O)CN2C(=O)c3cccnc3Oc3ccc(Cl)cc32)CC1	none
COc1ccc(N=NC2=C(O)CC(C)(C)CC2=O)c(OC)c1	SENP1 FRET inh 69
O=c1cc(-c2ccccc2Cl)oc2c(NS(=O)(=O)c3cc(Cl)cc(Cl)c3O)ccc(O)c12	FAS-TE inh 68
Fc1ccc2c(c1)C(c1ccc(N3CCOCC3)cc1)=NNC(c1cccs1)=N2	SENP1 FRET inh 42
Cc1ccc(SC(CC(=O)c2ccc(C)cc2)C(=O)O)cc1 (stereo not given)	none
Cc1sc2nc(CN3CCOCC3)nc(NS(=O)(=O)c3cc(Cl)ccc3Cl)c2c1C	GASC-1 inh 56
CCCOc1ccc([N+](=O)[O-])cc1C1NC(=S)NC(c2ccccc2)=C1C(=O)OCC (stereo not given)	FAS-TE inh 66
O=c1oc(Cl)c(Cl)c2ccccc12	FAS-TE inh 92 (no result: GASC-1 inh)
O=C1N[C@@H](Cc2ccccc2)C(=O)N2[C@@H]3N(S(=O)(=O)c4ccccc4)c4ccccc4[C@]3(Br)C[C@@H]12	none
Cc1oc(-c2cccc(Cl)c2)nc1CS(=O)(=O)CC(=O)NCCCN1CCOCC1	none
Nc1nc(-c2ccc3c(c2)CCCC3)cs1	none (no result: GASC-1 inh)
CCc1noc(C)c1C(=O)NCCc1ccc(S(N)(=O)=O)cc1	none
CCC(/C=C1\Sc2ccc(OC)cc2N1CCO)=C\c1sc2ccc(OC)cc2[n+]1CCO	Arrestin-AP2 inh 77
COc1cccc(-n2c(SCC(=O)Nc3nc4ccccc4s3)nc3ccccc3c2=O)c1	none (no result: SENP1 FRET inh, FAS-TE inh, Arrestin-AP2 inh)
O=c1c(O)cccc2cc(O)c(O)c(O)c12	GASC-1 inh 87
Cc1cccc2cc(C#N)c(SCc3nnc(-c4ccccc4[N+](=O)[O-])o3)nc12	none
Oc1ccccc1N=Nc1nc(-c2ccccc2)c(-c2ccccc2)[nH]1	SENP1 FRET inh 48
COc1ccc(N=Nc2nc(-c3ccccc3)c(-c3ccccc3)[nH]2)cc1	SENP1 FRET inh 37 (no result: Arrestin-AP2 inh)
O=C(Cn1nc(-c2ccc(Cl)cc2)ccc1=O)NCC1COCCO1 (stereo not given)	GASC-1 inh 71
Cc1ccccc1C(C(=O)NC1CCCC1)N(C(=O)Cc1cccs1)c1ccc2c(c1)OCCO2 (stereo not given)	FAS-TE inh 54
OC(COc1ccc2ccccc2c1Br)Cn1cnc(-c2ccccc2)c1 (stereo not given)	GASC-1 inh 61
CC1Oc2cc3oc4c(O)c(O)ccc4c(=O)c3c(O)c2C1(C)C (stereo not given)	FAS-TE inh 52
Cc1ccc(NC(=O)C2CCN(S(=O)(=O)c3cccs3)CC2)cc1C	none

Bioassay records from PubChem BioAssay.
